Measurements from ChEMBL document CHEMBL1136847, “Syntheses and potential anti-prostate cancer activities of ionone-based chalcones” (Bioorg Med Chem Lett, 2009).
Positions count from the first letter of the chain named.

Key:
[1] = system: T1, Androgen receptor (Homo sapiens), P10275 [H875Y]; assay: Antagonist activity at androgen receptor H874Y mutant in human PC3 cells transiently transfected with pCMV-MMTV-Luc assessed as suppression of DHT-induced receptor transactivation; assay type: functional, cell-based; conditions: PC-3
T1 sequence (whole entry): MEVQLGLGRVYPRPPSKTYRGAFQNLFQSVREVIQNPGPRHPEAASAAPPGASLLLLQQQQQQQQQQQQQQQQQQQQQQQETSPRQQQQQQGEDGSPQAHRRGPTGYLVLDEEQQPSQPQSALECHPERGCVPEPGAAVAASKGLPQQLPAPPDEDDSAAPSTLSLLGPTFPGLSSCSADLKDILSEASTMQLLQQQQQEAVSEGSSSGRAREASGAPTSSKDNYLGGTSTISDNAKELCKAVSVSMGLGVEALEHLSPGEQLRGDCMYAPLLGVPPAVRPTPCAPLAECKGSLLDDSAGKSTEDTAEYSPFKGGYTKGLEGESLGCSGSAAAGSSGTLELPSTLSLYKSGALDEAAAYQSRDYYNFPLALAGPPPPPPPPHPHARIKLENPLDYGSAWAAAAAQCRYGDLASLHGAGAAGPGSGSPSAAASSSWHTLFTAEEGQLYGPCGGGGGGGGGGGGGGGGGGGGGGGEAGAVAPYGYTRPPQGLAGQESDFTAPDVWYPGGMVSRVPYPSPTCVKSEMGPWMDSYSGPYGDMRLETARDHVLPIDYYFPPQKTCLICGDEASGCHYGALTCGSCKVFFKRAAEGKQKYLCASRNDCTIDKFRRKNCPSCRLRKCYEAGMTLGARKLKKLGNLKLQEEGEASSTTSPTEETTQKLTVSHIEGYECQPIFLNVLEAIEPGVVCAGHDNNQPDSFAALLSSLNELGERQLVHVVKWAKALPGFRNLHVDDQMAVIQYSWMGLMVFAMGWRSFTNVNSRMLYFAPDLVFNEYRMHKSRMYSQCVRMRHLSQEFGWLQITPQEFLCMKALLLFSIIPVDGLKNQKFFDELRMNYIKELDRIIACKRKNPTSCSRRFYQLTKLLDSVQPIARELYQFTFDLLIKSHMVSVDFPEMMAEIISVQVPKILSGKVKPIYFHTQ
Method in brief: (§1)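 PC-3 cells seeded 24 h before co-transfection with MMTV-luciferase reporter (100 ng), the wild-type, T877A, W741C or H874Y AR plasmid (10 ng) and Renilla null luciferase (10 ng) using Lipofectamine 2000. Medium switched after 5 h to phenol red-free RPMI 1640 with 10% charcoal-stripped FBS. After 16 h, 0.1 nM DHT ± compound (0.1, 1.0 µM) for 24 h. Dual-luciferase read-out, Renilla-standardized, normalized to DHT alone (100%).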

PC-3 = assay: Cytotoxicity against androgen-independent human PC3 cells after 72 hrs by MTT assay; assay type: functional, cell-based; conditions: PC-3, 72 h
Method in brief: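 Cells seeded at 6000–7000 per well in RPMI 1640 with 10% FBS, penicillin and streptomycin, left overnight, then exposed to a range of concentrations from DMSO stock (final DMSO 0.5%) for 72 h. MTT added for a further 2 h and formazan from viable cells read. IC50 taken from survival curves, 50% inhibition relative to 0.5% DMSO control; top concentration 150 µM.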

[2] = Cytotoxicity against human RWPE1 cells after 72 hrs by MTT assay; assay type: cell-based; conditions: RWPE-1, 72 h
Method in brief: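 Non-tumorigenic prostate epithelial line plated at 6000–7000 cells per well in keratinocyte serum-free medium with 0.05 mg/mL bovine pituitary extract and 5 ng/mL EGF; overnight attachment, then compounds at various concentrations in 0.5% final DMSO for 72 h. MTT 2 h, formazan read; IC50 from survival curves versus DMSO control.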

[3] = biological target: T2, Androgen receptor (Homo sapiens) (UniProt P10275); assay: Antagonist activity at wild type androgen receptor in human PC3 cells transiently transfected with pCMV-MMTV-Luc assessed as suppression of DHT-induced receptor transactivation; assay type: functional, cell-based; conditions: PC-3; method in brief: as §1
T2 sequence (whole entry): T1 sequence (whole entry) with Y875H

CC1=C(/C=C/C(=O)/C=C/c2cccc(C(F)(F)F)c2)C(C)(C)CCC1O (centres undefined)
Activity [1]: Dose-dependent effect
IC50 (PC-3): 3500 nM
IC50 [2]: 730 nM
Activity [3]: Dose-dependent effect
